From ChEMBL document CHEMBL3813629, “Antistaphylococcal Prenylated Acylphoroglucinol and Xanthones from Kielmeyera variabilis” (2016)
Values after ≈ are worked out from the molar mass of the structure shown. Active and inactive are the calls of the source.

Experiments:
[1] = tested on: Staphylococcus aureus; assay: Antibacterial activity against […] Staphylococcus aureus SA1199B over expressing NorA MDR efflux pump after 18 hrs by MTT assay; format: functional
In short: (§1)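 Strains grown on nutrient agar 24 h at 37 °C; inoculum 1 × 10⁶ cfu/mL in normal saline, set against 0.5 McFarland standard. Samples dissolved in DMSO, diluted in cation-adjusted Mueller-Hinton broth (Ca²⁺ 20 mg/L, Mg²⁺ 10 mg/L), starting 1024 mg/L, twofold serial broth microdilution; 37 °C, 18 h; MTT added, 20 min; MIC = lowest concentration without yellow-to-blue change.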

[2] = tested on: Staphylococcus aureus; assay: Antibacterial activity against […] Staphylococcus aureus XU212 expressing TetK efflux pump after 18 hrs by MTT assay; format: functional; in short: as §1
[3] = tested on: Staphylococcus aureus; assay: Antibacterial activity against […] Staphylococcus aureus ATCC 25923 after 18 hrs by MTT assay; format: functional; in short: as §1
[4] = tested on: Staphylococcus aureus; assay: Antibacterial activity against MsrA macrolide-resistant Staphylococcus aureus RN4220 after 18 hrs by MTT assay; format: functional; in short: as §1
[5] = tested on: Staphylococcus aureus; assay: Antibacterial activity against […] Staphylococcus aureus EMRSA-15 after 18 hrs by MTT assay; format: functional; in short: as §1
[6] = tested on: Staphylococcus aureus; assay: Antibacterial activity against […] Staphylococcus aureus EMRSA-16 after 18 hrs by MTT assay; format: functional; in short: as §1
[7] = tested on: Staphylococcus aureus; assay: […] activity against […] Staphylococcus aureus SA1199B over expressing NorA MDR efflux pump assessed as growth inhibition after 24 hrs using cell cultures pre-treated with compound for 24 hrs; format: functional, organism-based
In short: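 MIC-plate wells from SA-1199B showing no growth sampled (10 μL) onto drug-free Mueller-Hinton agar, incubated 24 h; growth of colonies scored; bactericidal end point defined as ≥99.9% reduction versus starting inoculum. MBC plates themselves incubated 24 h at 37 °C before transfer.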

For `COc1cc([C@@H]2Oc3c(OC)cc4c(=O)c5ccccc5oc4c3O[C@H]2CO)ccc1O`, the MIC [1] was > 512 µg/mL, the MIC ([2]; XU212, 18 h) was > 512 µg/mL and the MIC ([3]; ATCC 25923, 18 h) was > 512 µg/mL. For the same molecule, the MIC ([4]; RN4220, 18 h) was > 512 µg/mL, the MIC ([5]; EMRSA-15, 18 h) was > 512 µg/mL and the MIC ([6]; EMRSA-16, 18 h) was > 512 µg/mL.
`COc1cc(OC)c2c(=O)c3cccc(O)c3oc2c1` was tested, and the MIC [1] was 64 µg/mL (≈ 235 µM), the MIC ([2]; XU212, 18 h) was > 512 µg/mL and the MIC ([3]; ATCC 25923, 18 h) was 128 µg/mL (≈ 470 µM). The MIC ([4]; RN4220, 18 h) was > 512 µg/mL, the MIC ([5]; EMRSA-15, 18 h) was > 512 µg/mL and the MIC ([6]; EMRSA-16, 18 h) was 64 µg/mL (≈ 235 µM).
With `CC[C@H](/C=C/[C@@H](C)[C@H]1CC[C@H]2[C@@H]3CC=C4C[C@@H](O)CC[C@]4(C)[C@H]3CC[C@]12C)C(C)C` the MIC [1] was “inactive”, the MIC [2] was “inactive” and the MIC [3] was “inactive”. The MIC [4] was “inactive”, the MIC [5] was “inactive” and the MIC [6] was “inactive”.
`COc1cc2c(=O)c3ccccc3oc2c(O)c1OC` gave an MIC [1] of 64 µg/mL (≈ 235 µM), an MIC ([2]; XU212, 18 h) of 128 µg/mL (≈ 470 µM) and an MIC ([3]; ATCC 25923, 18 h) of 128 µg/mL (≈ 470 µM). The MIC ([4]; RN4220, 18 h) was > 512 µg/mL, the MIC ([5]; EMRSA-15, 18 h) was > 512 µg/mL and the MIC ([6]; EMRSA-16, 18 h) was 64 µg/mL (≈ 235 µM).
`CCCCC(C(=O)OC)[C@]12C(=O)[C@](CC=C(C)C)(C[C@H](CC=C(C)C)C1(C)C)C(=O)C(C(=O)CCC)=C2O` (some centres not stated) gave an MIC [1] of 2 µg/mL (≈ 3.78 µM), an MIC ([2]; XU212, 18 h) of 0.25 µg/mL (≈ 0.473 µM) and an MIC ([3]; ATCC 25923, 18 h) of 1 µg/mL (≈ 1.89 µM). It also gave an MIC ([4]; RN4220, 18 h) of 0.25 µg/mL (≈ 0.473 µM), an MIC ([5]; EMRSA-15, 18 h) of 1 µg/mL (≈ 1.89 µM) and an MIC ([6]; EMRSA-16, 18 h) of 0.5 µg/mL (≈ 0.946 µM). For the same molecule, the “growth inhibition (GI)” value [7] was “Active”.
`COc1cc2c(=O)c3ccccc3oc2cc1O` gave an MIC [1] of 64 µg/mL (≈ 264 µM), an MIC ([2]; XU212, 18 h) of 64 µg/mL (≈ 264 µM) and an MIC ([3]; ATCC 25923, 18 h) of 64 µg/mL (≈ 264 µM). For the same molecule, the MIC ([4]; RN4220, 18 h) was 64 µg/mL (≈ 264 µM), the MIC ([5]; EMRSA-15, 18 h) was 64 µg/mL (≈ 264 µM) and the MIC ([6]; EMRSA-16, 18 h) was 32 µg/mL (≈ 132 µM).
With `CC(C)[C@H](C)CC[C@@H](C)[C@H]1CC[C@H]2[C@@H]3CC=C4C[C@@H](O)CC[C@]4(C)[C@H]3CC[C@]12C` the MIC [1] was “inactive”, the MIC [2] was “inactive” and the MIC [3] was “inactive”. For the same molecule, the MIC [4] was “inactive”, the MIC [5] was “inactive” and the MIC [6] was “inactive”.
With `CCn1cc(C(=O)O)c(=O)c2cc(F)c(N3CCNCC3)cc21` [NORFLOXACIN] the MIC [1] was 32 µg/mL (≈ 100 µM), the MIC ([2]; XU212, 18 h) was 8 µg/mL (≈ 25.1 µM) and the MIC ([3]; ATCC 25923, 18 h) was 0.5 µg/mL (≈ 1.57 µM). The MIC ([4]; RN4220, 18 h) was 0.5 µg/mL (≈ 1.57 µM), the MIC ([5]; EMRSA-15, 18 h) was 0.5 µg/mL (≈ 1.57 µM) and the MIC ([6]; EMRSA-16, 18 h) was 128 µg/mL (≈ 401 µM).
For `CC[C@H](CC[C@@H](C)[C@H]1CC[C@H]2[C@@H]3CC=C4C[C@@H](O)CC[C@]4(C)[C@H]3CC[C@]12C)C(C)C`, the MIC [1] was “inactive”, the MIC [2] was “inactive” and the MIC [3] was “inactive”. The MIC [4] was “inactive”, the MIC [5] was “inactive” and the MIC [6] was “inactive”.
`COc1c(O)ccc2oc3ccccc3c(=O)c12` showed an MIC [1] of 64 µg/mL (≈ 264 µM), an MIC ([2]; XU212, 18 h) of 128 µg/mL (≈ 528 µM) and an MIC ([3]; ATCC 25923, 18 h) of 64 µg/mL (≈ 264 µM). For the same molecule, the MIC ([4]; RN4220, 18 h) was 64 µg/mL (≈ 264 µM), the MIC ([5]; EMRSA-15, 18 h) was 64 µg/mL (≈ 264 µM) and the MIC ([6]; EMRSA-16, 18 h) was 32 µg/mL (≈ 132 µM).
For `COc1cc2c(=O)c3ccccc3oc2c(O)c1O`, the MIC [1] was 32 µg/mL (≈ 124 µM), the MIC ([2]; XU212, 18 h) was 16 µg/mL (≈ 62 µM) and the MIC ([3]; ATCC 25923, 18 h) was 64 µg/mL (≈ 248 µM). The MIC ([4]; RN4220, 18 h) was 32 µg/mL (≈ 124 µM), the MIC ([5]; EMRSA-15, 18 h) was 64 µg/mL (≈ 248 µM) and the MIC ([6]; EMRSA-16, 18 h) was 16 µg/mL (≈ 62 µM).
